Screens (PubChem)
Sampled rows, rich in hits. Any-hit rate of the full collection: about 1.3%.
NR2E3 ag-1 = activates human NR2E3 receptor. CHO-S Gal4-NCOR/VP16-NR2E3 two-hybrid, luciferase. hit rate 0.35% among 360,000. Q9Y5X4. inhibition of corepressor binding, % at 3.98 µM;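 active = inhibition above the mean of all tested compounds plus 3 SD, cut at about 70% in these data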;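 also: higher means lower luciferase signal from less NR2E3 corepressor binding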
NR2E3 ag-2 = NR2E3 (human) agonism; inhibition of corepressor binding, % at 4.78 µM; hit rate 0.12% among 320,000; Q9Y5X4; GST-NR2E3/biotin-RetCOR TR-FRET, 1536-well;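 active = percent inhibition above the cutoff of mean plus 3 SD of all tested compounds, set per screening campaign, cut at about 20% in these data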
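Format: 1536-well format; test system: GST-NR2E3 and biotin-RetCOR proteins; read-out basis: percent inhibition of TR-FRET ratio; timing: 5 h incubation at 4 °C; detection: time-resolved FRET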
Furin inh = blocks human furin protease activity; AID 463115; P09958; inhibition, % at 20 µM or 30 µM; purified furin, fluorogenic substrate cleavage; hit rate 0.061% among 220,000; in the data active = inhibition above about 25%
EP2 antag = inhibitors of human EP2 prostaglandin E2 receptor; P43116; C6 glioma cells expressing human EP2, cAMP TR-FRET; cells stimulated with saturating PGE2; inhibition, % at 25 µM; hit rate 0.52% among 260,000; AID 1422;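 active = percent inhibition above 40 after rounding to a whole number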;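 also: rat C6 glioma host cells with rolipram phosphodiesterase inhibitor present; the protocol text gives 20 µM as final concentration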
EP2 mod = modulates human prostaglandin E2 receptor EP2 signaling; P43116; EP2-expressing cells, cAMP HTRF FRET, PGE2 co-stimulation; induction, % at 25 µM; hit rate 0.83% among 260,000;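 active = compounds whose cAMP rise, as percent of the full-agonist control response, exceeds 60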;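 also: rat C6 glioma line stably carrying human EP2 under a CMV promoter; the protocol text gives 20 µM as final concentration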
JMJD2C inh = inhibitors of human GASC-1 (JMJD2C) demethylase; inhibition, % at 2.35 µM; GST-JMJD2C(1-420) H3K9me3 demethylation, DELFIA europium; AID 2099; hit rate 0.069% among 330,000; Q9H3R0;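 active = more than half of a compound's replicate wells show inhibition beyond 50%, single wells judged on their own value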;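 also: signal counts dimethyl H3K9 product captured on neutravidin plate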
Target sequence (Q9H3R0 1-420 limits assumed): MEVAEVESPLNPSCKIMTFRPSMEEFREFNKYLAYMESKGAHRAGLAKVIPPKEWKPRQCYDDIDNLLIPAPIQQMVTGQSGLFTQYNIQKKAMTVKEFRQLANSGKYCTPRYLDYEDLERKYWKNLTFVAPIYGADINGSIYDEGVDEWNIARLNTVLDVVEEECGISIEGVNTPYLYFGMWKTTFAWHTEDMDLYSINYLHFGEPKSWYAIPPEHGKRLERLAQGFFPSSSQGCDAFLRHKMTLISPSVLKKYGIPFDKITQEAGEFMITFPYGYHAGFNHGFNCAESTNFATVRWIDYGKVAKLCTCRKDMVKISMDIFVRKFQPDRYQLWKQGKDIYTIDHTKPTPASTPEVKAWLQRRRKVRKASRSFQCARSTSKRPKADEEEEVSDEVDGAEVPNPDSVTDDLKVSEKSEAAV
A number is an active result; . = inactive; / = no result shown; ! = not active in a repeat.

SMILES	NR2E3 ag-1	NR2E3 ag-2	Furin inh	EP2 antag	EP2 mod	JMJD2C inh
O=[N+]([O-])c1cc2oc3c(c2c(C=NCc2ccccc2)c1O)CCCC3	.	.	.	48	.	.
CCOc1cc(C(=O)Nc2sc3c(c2C#N)CCC3)cc(OCC)c1OCC	/	/	/	.	.	/
COc1ccc(/C=C(\C#N)C(=O)OCC(=O)NCc2ccccc2)cc1	.	.	.	.	.	.
Cc1cc(C)c2c(c1)cc(C)c1nnc(SCC(=O)Nc3ccc4c(c3)OCO4)n12	/	/	/	.	.	/
O=C(CSc1ncnc2c1oc1ccccc12)N1CCN(c2ccccc2)CC1	.	.	.	.	/	.
Cc1sc2ncnc(NCC3CCCO3)c2c1C (stereo unspecified)	.	.	.	.	.	.
Cc1cccc2cc(CN(C(=O)C3CC3)C3CCCCC3)c3nnnn3c12	/	/	/	.	.	/
COc1ccc(N2CC(C(=O)Nc3ccccc3C(C)C)CC2=O)cc1 (stereo unspecified)	/	/	/	.	.	/
CCOC(=O)C1(C)C=C(Nc2ccc(OCC)cc2)C(=O)N1c1ccccc1 (stereo unspecified)	.	.	.	.	.	.
O=C(O)c1ccc(Oc2ccccc2)o1	.	.	.	.	70	.
O=c1oc2ccccc2c2c1nnn2C1CCN(Cc2ccccc2)CC1	/	/	/	74	.	/
CCOC(=O)c1c(-c2ccc(C)c(C)c2)csc1NC(=O)C1CC=CCC1C(=O)O (stereo unspecified)	.	.	.	/	.	.
CCOC(=O)c1c(NC(=O)COC)sc2c1CCC2	/	/	/	.	83.0	/
O=C(NC1CCCC1)C1CC1c1ccccc1 (stereo unspecified)	.	.	25	.	.	.
O=C(CSc1nnc(-c2ccccc2O)o1)Oc1ccc(Br)cc1	.	.	.	.	.	.
CC1(C)OC[C@@H]2O[C@H](n3cnc4c(N)nc(Cl)nc43)[C@H](OS(C)(=O)=O)[C@H]2O1	/	/	/	56	.	/
Nc1ccn([C@H]2O[C@H](COC(=O)C34CC5CC(CC(C5)C3)C4)[C@@H](O)[C@@H]2O)c(=O)n1	/	/	/	51	.	/
COc1ccc2nc(SCC(=O)OCc3ccccc3)c(C)cc2c1	/	/	/	.	.	/
O=C(O)CSc1ncnc2c1sc1nc(-c3ccccc3)c3c(c12)CCC3	.	.	.	.	70	.
Cn1c(=O)c2c(nc(SCCCC#N)n2Cc2c(F)cccc2Cl)n(C)c1=O	.	.	.	.	.	.
CC(C)NC[C@@H](O)c1ccc(O)c(O)c1	.	.	.	.	80.0	.
Cc1ccc(-n2nnc3c(=O)oc4ccccc4c32)cc1	.	.	.	86	.	.
CCN(CC)S(=O)(=O)c1ccc(OC)c(NC(=O)COc2ccc3c(C)cc(=O)oc3c2)c1	.	.	.	67	.	.
COc1ccc(S(=O)(=O)N2CCC(C(=O)N(Cc3cccs3)C3CC3)CC2)cc1Cl	/	/	/	.	.	/
COc1ccc(N2C(=O)C(Cl)=C(Oc3cccc(OC)c3)C2=O)cc1	.	.	.	100	.	.
SMILES	NR2E3 ag-1	NR2E3 ag-2	Furin inh	EP2 antag	EP2 mod	JMJD2C inh
Cc1cc(C)n(Cc2ccc(C(=O)O)cc2)n1	.	.	.	.	.	/
Nc1nn2c(-c3ccccc3)cc(=O)[nH]c2c1N=Nc1ccc(O)cc1	.	.	.	.	.	51
c1cncc(CSc2nnc3c4ccccc4nc(C4CCCCC4)n23)c1	/	/	/	.	65.5	/
Cc1ccc(SCCCCN2C(=O)NC(C)(C)C2=O)cc1	.	.	33	.	.	.
CCOC(=O)c1c(NC(=O)C2CCCO2)sc2c1CCC2 (stereo unspecified)	.	.	.	.	.	52.4
COc1cc2nc(-c3ccc(Br)o3)oc(=O)c2cc1OC	.	.	.	40	.	.
Cc1ccc2cc(CN(C3CCCC3)S(=O)(=O)c3c(C)ccc4nsnc34)c(=O)[nH]c2c1	/	/	/	.	.	/
CNC[C@@H](O)c1ccc(O)c(O)c1	/	/	/	.	82.1	/
CCOC(=O)CNC(=O)c1cc(-c2ccc3c(c2)OCCO3)oc1C	.	.	.	.	.	.
N#CC1=C(N)SC(N)=C(C#N)C1CCc1ccccc1	.	.	.	.	.	.
O=C(C1CCCO1)N1CCC(Cn2nc(-c3ccc(F)cc3)ccc2=O)CC1 (stereo unspecified)	/	/	/	/	.	/
CC(C)(C)NCC(O)c1ccc(O)c(CO)c1 (stereo unspecified)	/	/	/	.	78.0!	/
Cc1nn(CC(=O)NCc2ccccn2)c(=O)c2cc3sccc3n12	/	/	/	/	.	/
COC(=O)C1=C(C)NC2=C(C(=O)c3ccccc32)C1c1ccc(OC)cc1OC (stereo unspecified)	/	/	/	.	.	/
C=CCc1cc(C)ccc1OCCOCCC(C(=O)OCC)C(=O)OCC	.	.	.	.	62	.
Cc1ccc(SC(c2ccc(C)cc2)C(Cn2cncn2)C(=O)c2ccccc2)cc1 (stereo unspecified)	.	.	.	.	.	.
Cc1cc2c(cc1Cl)C(O)CC1(CCN(CC(O)c3ccccc3)CC1)O2 (stereo unspecified)	/	/	/	.	.	/
COC(=O)C1=C(C)NC(=S)N(C(C)=O)C1c1ccc(OC)cc1 (stereo unspecified)	/	/	/	.	.	/
Cc1ccccc1CN1CCC(Oc2ccc(C(=O)N3CCCC3)cc2)CC1	.	.	/	/	/	.
CC(=O)Oc1ccc(N(c2ccccc2)S(=O)(=O)c2ccc(C)cc2)cc1	.	.	.	.	61	.
CN(C)CCCN1c2ccc3ccccc3c2Sc2cccc(Cl)c21	.	/	/	49	.	/
CC(C)=Cc1oc2ccc([N+](=O)[O-])cc2c1N1CCOCC1	.	.	.	.	64	.
Clc1ccc(CNCCCSc2ncccn2)cc1Cl	.	.	/	/	/	.
C[C@H](NC(=O)c1ccc(Cl)c(Cl)c1)c1ccc(-c2ccccc2)cc1	/	/	/	55	.	/
Cc1n[nH]c(C)c1Cc1c(F)cccc1Cl	.	.	.	.	87	.
SMILES	NR2E3 ag-1	NR2E3 ag-2	Furin inh	EP2 antag	EP2 mod	JMJD2C inh
CCOc1ccc(C(=O)Nc2ccc(N3CCN(C)CC3)cc2)cc1Br	.	.	26	.	.	.
Cc1ccc(S(=O)(=O)N(C)c2ccccc2)cc1	.	.	.	.	.	.
CCc1ccc(CCC(=O)Nc2sc3c(c2C#N)CCCC3)o1	.	.	.	.	.	51
CCOC(=O)c1c(NC(=S)Nc2ccccc2)sc2c1CCCCC2	.	.	.	52.4	.	.
COc1ccc(NC(=O)C2CCN(C(=O)c3ccccc3Cl)CC2)cc1Cl	/	/	/	.	.	/
C=CCOC(=O)c1sc(NC(=O)COc2cccc(C)c2)nc1C	/	/	/	.	.	/
O=C(CSc1nnc(NC(=O)C2CC2)s1)Nc1ccc(Cl)cc1	/	/	/	.	.	/
